{"data": "Published values collected from several papers"}
{"Compound": "O=C(O)C1CCN(c2ncc(-c3ccc4c(c3)OCCCO4)s2)CC1", "system": "male Swiss mouse, plasma", "conditions": "oral, 30 mg/kg, 4 h, single dose", "quantity": "concentration", "result": "3890 ng/mL"}
{"Compound": "CC(C)(O)c1ccccc1-c1ccc2[nH]c(/C=C/c3ccc(C(F)(F)F)cc3)nc2c1", "system": "male human, plasma", "conditions": "oral, 15 mg, single dose, fasted, healthy volunteers", "quantity": "MRT", "result": "84 h"}
{"Compound": "CC(C)Oc1cccc(-c2cnc(N3CCC(C(N)=O)CC3)s2)c1", "system": "male Swiss mouse, plasma", "conditions": "oral, 30 mg/kg, 8 h, single dose", "quantity": "concentration", "result": "8.49 ng/mL"}
{"Compound": "CC(C)(C)c1ccc(O)c(CN(Cc2cc(C(C)(C)C)ccc2O)C2CCC(NC(N)=O)CC2)c1 (centres unmarked)", "system": "male C57BL/6 mouse, plasma", "conditions": "intraperitoneal, 5 mg/kg, single dose", "quantity": "half-life", "result": "2.4 h"}
{"Compound": "CC(C)CN(C[C@@H](O)[C@H](Cc1ccccc1)NC(=O)O[C@H]1CO[C@H]2OCC[C@H]21)S(=O)(=O)c1ccc(N)cc1", "system": "BALB/c mouse, brain", "conditions": "intravenous, 2.5 mg/kg, 6 h", "quantity": "concentration", "result": "1.36 ng/g"}
{"Compound": "O=c1nc(N2CCN(CC3CCCCC3)CC2)sc2c([N+](=O)[O-])cc(C(F)(F)F)cc12", "system": "CD-1 mouse, plasma", "conditions": "intravenous, 10 mg/kg, 4 h", "quantity": "concentration", "result": "139 ng/mL"}
{"Compound": "c1cnc2ccc(Nc3nc(NC4CC4)c4nc[nH]c4n3)cc2c1", "system": "human, plasma", "conditions": "oral, 100 mg/m², patients", "quantity": "MRT(0-t)", "result": "8.1 h"}
{"Compound": "CC(C)(Nc1nc(-c2ccccn2)nc2ccccc12)c1ccccn1", "system": "female BALB/c mouse, plasma", "conditions": "oral, 50 mg/kg, 2 h", "quantity": "concentration", "result": "4230 ng/mL"}
